Assay outcomes (PubChem BioAssay)
proCasp7 act: procaspase-7 activators, primary screen, counter-screen for procaspase-3 activator project, biochemical, absorbance, HTS, human | Caspase-7 (Homo sapiens), P55210 | recombinant procaspase-7, Ac-DEVD-pNA absorbance 405 nm; D23A/D198A/D206A triple mutant, cannot self-cleave; scale: DMSO 0, 5 µM enzyme 100 | activation, % at 8.5 µM | 0.093% of 330,000 active | AID 463210, 2010;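 active = percent activation above the screen-wide mean plus 3 SD, cut at about 25% in these data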
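System: Procaspase-7 triple mutant (PC-7 D3A); measure: % activation from two-timepoint absorbance difference, scaled to controls; times: 1 h compound preincubation, 2 h substrate cleavage, 25 °C; also added: Ac-DEVD-pNA substrate, 400 µM as added; measured by: Epi-absorbance of released pNA at 405 nm, two timepoints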
MsrA inh: bovine MsrA enzyme inhibitors, primary screen, biochemical, absorbance, HTS. Methionine sulfoxide reductase A (Bos taurus). purified bovine MsrA, absorbance read-out. inhibition, % at 15.5 µM. 0.75% of 360,000 active. AID 651718, 2012; in the data active = inhibition above about 4.5%;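 note: 0% = vehicle wells with enzyme and 100% = reference inhibitor wells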
procasp3 activ: activators of human procaspase-3 D3A mutant, primary screen, biochemical, absorbance, PC-3 D3A mutant, single concentration | Caspase-3 (Homo sapiens), P42574 | recombinant procaspase-3 D3A, Ac-DEVD-pNA absorbance 405 nm | activation, % at 8.5 µM | 0.11% of 330,000 active;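 active = activation above the mean of all tested compounds plus 3 SD, cut at about 21% in these data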;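 note: 0% = DMSO alone and 100% = DMSO wells spiked with extra 5 µM PC-3 D3A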
Target sequence (P42574 whole entry D9A/D28A/D175A): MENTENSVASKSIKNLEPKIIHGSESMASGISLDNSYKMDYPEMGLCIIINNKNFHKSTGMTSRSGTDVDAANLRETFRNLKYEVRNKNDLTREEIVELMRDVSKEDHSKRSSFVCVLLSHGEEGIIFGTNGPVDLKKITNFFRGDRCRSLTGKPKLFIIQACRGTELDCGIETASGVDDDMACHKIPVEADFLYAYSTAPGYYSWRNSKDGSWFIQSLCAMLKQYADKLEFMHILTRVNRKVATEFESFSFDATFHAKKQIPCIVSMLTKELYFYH
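Assay system – Procaspase-3 D3A mutant · Benchmarks – DMSO low control, extra-enzyme high control · Technique – 405 nm absorbance of p-nitroaniline, reads at 0 and 120 min · Doses – 8.5 µM nominal · Measure – % activation between DMSO and enzyme-spiked controls · Also added – Ac-DEVD-pNA chromogenic peptide substrate · Schedule – 1 h compound preincubation, 2 h substrate hydrolysis at 25 °C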
bovine MsrA act: bovine MsrA enzyme activators, primary screen, biochemical, absorbance, HTS | activation, % at 10.6 µM | AID 602163, 2012 | purified bovine MsrA, absorbance read-out | 0.3% of 360,000 active; in the data active = activation above about 7.5%;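 note: 0% = vehicle and 100% = reference activator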
The depositor's hits bear a star; x = no result shown. An excerpt weighted towards active compounds, which were near 1.2% of everything screened.

SMILES	proCasp7 act	MsrA inh	procasp3 activ	bovine MsrA act
COc1ccc(-c2ccc(/C=C(\NC(=O)c3ccccc3)C(=O)N3CCOCC3)o2)cc1	-13	4.6*	-2	-6
N#Cc1cc(-c2ccccc2)oc1NC(=O)c1ccco1	13	4.6*	-6	-3
Cc1cc(N2CCNC[C@H]2C)ccc1N1C[C@@H](C)O[C@@H](C)C1	x	0	x	x
COC(=O)C1=C(C)N(Cc2ccc(C(F)(F)F)cc2)C(=NCc2ccccc2C(F)(F)F)NC1c1ccc(Cl)cc1 (stereo not given)	x	0	x	x
COc1ccccc1CNc1ccc2c(c1)OC[C@H](CC(C)C)NS2(=O)=O	x	-1	x	x
CC(C)c1[nH]nc2c1C(c1ccc3c(c1)OCO3)NC2=O (stereo not given)	x	-2	x	x
Cc1ccc(NC(=O)[C@@H](Cc2ccccc2)NC(=O)[C@H]2O[C@@H](n3ccc(=O)[nH]c3=O)[C@H](O)[C@@H]2O)cc1C	x	0	x	x
CCCCCCCCCCCCN1[C@@H](CC(C)=O)c2cc(C(F)(F)F)ccc2S1(=O)=O	7	-1	12	-5
C=CCNC(=S)Nc1sc2c(c1C(=O)OCC)CC(C)(CC)OC2 (stereo not given)	-21	4.6*	-15	3
COc1ccc(N2C(=O)CN=C2Nc2nc(C)cc(C)n2)cc1	2	4.5*	1	-1
COc1cccc(OC)c1C(=O)Nn1c(C2CCC2)nc2ccccc2c1=O	4	-1	11	9.4*
O=C1N/C(=N/N=C/c2ccco2)SC1Cc1ccccc1 (stereo not given)	8	4.6*	2	-4
C[C@H](c1ccccc1)N1C[C@@H](COCc2ccccc2)Oc2cccc(Oc3ccc(F)cc3)c2S1(=O)=O	x	0	x	x
Cc1cc(C(=O)N/N=C/C=C/c2ccc3c(c2)OCO3)n[nH]1	9	8.9*	5	-6
Cc1cc(C)nc(N/N=C/c2cc(C)n(CC(F)(F)F)c2C)n1	8	4.6*	-1	-3
Cc1ccc(C(=O)NCCNc2ccc([N+](=O)[O-])cc2C(F)(F)F)cc1	3	0	-4	-3
COc1ccc(C(=O)NCC2CCN(C(=O)C(=O)c3cc4ccccc4o3)CC2)cc1	x	2	x	x
Cc1ccc(NC(=O)/C=C/c2ccco2)nc1	-3	5.0*	9	-5
CC(C)[C@@H]1CC[C@@H](C)C[C@H]1OC[B-](F)(F)F	x	0	x	x
Cc1cc2nc[nH]c2cc1[N+](=O)[O-]	0	0	2	-1
Nc1nc2c(ncn2[C@@H]2O[C@H](C(=O)N[C@@H](Cc3ccccc3)C(=O)NCc3ccc4c(c3)OCO4)[C@@H](O)[C@H]2O)c(=O)[nH]1	x	-1	x	x
COC(=O)[C@]12C[C@H](CC(=O)N3CCN(C(=O)c4ccco4)CC3)C(=O)N(CCC3=CCCCC3)C1=C[C@H](C(C)(C)C)O[C@@H]2C	x	0	x	x
Cc1noc(C)c1S(=O)(=O)N1CCCc2nc(-c3ccccc3)ccc21	x	0	x	x
Cc1nn(CCCC(=O)Nc2sc3c(c2C#N)CCC3)c(C)c1[N+](=O)[O-]	-10	25*	-11	-1
CN(C)c1ccc(/C=N/NC(=S)NCc2ccccc2)cc1	32*	4	90*	0
SMILES	proCasp7 act	MsrA inh	procasp3 activ	bovine MsrA act
COc1cc(/C=N/Nc2nc3ccccc3[nH]c2=O)ccc1O	-12	1	-6	-5
O=c1c2ccccc2nc(/C=C/c2cc(Br)ccc2O)n1CCO	2	0	11	-2
CCCCC(CC)CN=C(N)NC(N)=NCCCCCCN=C(N)NC(N)=NCC(CC)CCCC (stereo not given)	10	x	-2	9.7*
CCN1C(=O)N/C(=C/c2cc(C)n(Cc3ccccc3)c2C)C1=O	5	4.6*	-5	-7
CC1(CC(=O)N/N=C/c2ccc(-c3ccc(C(=O)O)cc3)o2)OCCO1	1	9.0*	-3	-7
Cn1c(=O)c(=O)n(C)c2cc([N+](=O)[O-])c([N+](=O)[O-])cc21	4	5.1*	7	2
CCN(CC)c1ccc(/C=N/NC(=O)Nc2ccccc2)cc1	1	3	2	-3
CCN(CC(=O)Nc1ccc([N+](=O)[O-])cc1OC)c1ccccc1	8	4.8*	-4	-3
Cc1ncc(CO)c(CO)c1O	-8	0	0	7
Cc1c(NC(=S)N/N=C/c2cccc(O)c2)c(=O)n(-c2ccccc2)n1C	1	3	3	-4
